T cell modulator: T cell immune modulation candidate. 2C CD8+ T cell-vesicle binding, flow cytometry; stronger effect = lower value. response (vesicle binding), % at 7 µM. hit rate 0.068% among 330,000. AID 2052;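 active = response, share of CD8 T cells binding vesicles, and their 90th percentile fluorescence all below set limits, cut at about 80% in these data, passing the limit was not always enough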;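 also: values below 100% mean blocked vesicle binding to the CD8+ T cells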
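Also added: QL9-peptide-loaded Drosophila micro-vesicles bearing Ld, ICAM-1 and B7-1; Test system: purified 2C TCR transgenic mouse naive CD8+ T cells; Measured by: cytometric PE anti-B7-1 and Alexa647 anti-CD8 signals after 1% paraformaldehyde fixation; Timing: binding step 1.5 h, 37 °C, antibody labelling 20 min, ice.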
PolyA inh: inhibitors of polyadenylation in S. cerevisiae | S. cerevisiae SKY197-pL101 polyadenylation reporter, beta-gal luminescence; efflux-impaired pdr1/pdr3 knockout yeast; score 100 = 6 SD above DMSO | activity score, % at 12 µM | hit rate 0.02% among 300,000;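 active = lowest replicate activity score at least 50, where 100 means six control SD above control mean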;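 also: yeast exposed to compound for 9 h at 30 °C; higher score means more reporter readthrough which indicates perturbed polyadenylation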
Rce1 inhib: inhibitors of yeast Ras-converting enzyme; Q03530; yeast membranes, quenched prenylated peptide cleavage fluorescence; calls only; hit rate 0.27% among 290,000; AID 2563;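 active = fall in fluorescence gain of 50% or more versus controls, with final raw signal at or below 3038400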
Target sequence (Q03530 whole entry, looked up): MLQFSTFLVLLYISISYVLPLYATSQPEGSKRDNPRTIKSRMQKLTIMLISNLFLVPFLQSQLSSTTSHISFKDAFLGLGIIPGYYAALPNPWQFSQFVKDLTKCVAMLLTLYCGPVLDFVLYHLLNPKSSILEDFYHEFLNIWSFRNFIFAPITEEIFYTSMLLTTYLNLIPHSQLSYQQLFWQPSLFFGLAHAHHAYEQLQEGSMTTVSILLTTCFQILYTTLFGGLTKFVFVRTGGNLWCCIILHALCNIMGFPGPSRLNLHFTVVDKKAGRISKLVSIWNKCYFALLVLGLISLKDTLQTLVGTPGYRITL
aDG glyco up: increases alpha dystroglycan glycosylation. Pro5-aDG cells, alpha-DG glycosylation AlphaScreen (IIH6); 0% Pro5, 100% B10-LARGE cell signal. activation, % at 10 µM. hit rate 0.22% among 360,000. AID 624168;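 active = activation of at least 8% versus controls, or a plate z-score of at least 8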;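 also: Pro5 are CHO cells carrying HIG-tagged alpha-DG that lacks glycosylation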
aDG glyco conf: alpha-DG glycosylation activation, confirmation. shares compounds with aDG glyco up. hit rate 17% among 600. Pro5-aDG cells, IIH6 AlphaLISA; scaled to LARGE-overexpressing B10 cells as 100%. activation, % at 10 µM (by protocol). AID 651671;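 active = activation of at least 7% in one or more replicates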;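 also: cells exposed to compound for two days before detection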
A number is an active result; 0 = inactive; - = not tested or not shown; + = active, no number; ! = not confirmed by another sample. Most compounds without a hit are left out; they make up all but 0.51% or so of the library.

SMILES	T cell modulator	PolyA inh	Rce1 inhib	aDG glyco up	aDG glyco conf
CCOC(=O)C1=C(C)OC(N)=C(C#N)C1c1ccc(OC)c(C)c1OC (centres undefined)	0	-	0	9.7	0
Cc1csc(NC(=O)C2CCCN(S(=O)(=O)c3ccc4c(c3)oc(=O)n4C)C2)n1 (centres undefined)	0	0	0	9.1	0
CC1CCCCC1NC(=O)Cc1ccc(S(=O)(=O)N2CCOCC2)s1 (centres undefined)	0	0	0	6.0	0
Cn1c(SCc2cccc([N+](=O)[O-])c2)nc2ccccc2c1=O	0	-	-	2.6	0
Cc1cccc(N=Cc2[nH]c3ccc(Br)c(Cl)c3c2O)c1	0	-	-	0	-
C#CCN(C[C@@H]1[C@@H](OC(=O)Nc2c(C)noc2C)[C@@H](OC(=O)Nc2c(C)noc2C)Cn2c(=O)n(CCCCCC)c(=O)n21)S(=O)(=O)c1ccc(C)cc1	-	-	-	0	-
Cc1cc(C)c(S(C)(=O)=O)c(S(=O)(=O)c2ccc(Cl)cc2)n1	0	0	0	0	-
O=C(Nc1ccccc1)n1ccc(-c2ccc(-n3ccnc3)cc2)n1	0	0	+	-	-
CCN(CC)S(=O)(=O)c1ccc2[nH]c(=O)cc(C(=O)Nc3cccc(C(C)=O)c3)c2c1	0	0	0	9.2	0
O=C(COC(=O)c1ccc(O)cc1O)N=c1sccn1Cc1ccccc1Cl	0	0	0	0	-
CCC(=O)N1CCC1(C)C(=O)NS(=O)(=O)c1cccc(C#N)c1 (centres undefined)	-	-	-	0	-
CN(C)c1ccc(C(C(=O)NCc2ccccc2)N(Cc2cccnc2)C(=O)c2snc(C(N)=O)c2N)cc1 (centres undefined)	-	0	0	0	-
CC(O)C1C(=O)OC2(C)CC(C)(C)NC(=S)N12 (centres undefined)	0	0	0	0	-
CCCCOP(=O)(OCCCC)C1(NS(=O)(=O)c2ccccc2)C=CC(=O)c2ccccc21 (centres undefined)	0	0	0	5.9	0
C#CCNC(=O)C[C@@H]1C[C@@]2(C(=O)OC)CCCCC=C2N(Cc2ccc(Cl)cc2Cl)C1=O	-	-	-	0	-
CC(C)NC(=O)N(C)C[C@H]1Oc2ccc(NS(=O)(=O)c3cn(C)cn3)cc2C(=O)N([C@H](C)CO)C[C@@H]1C	0	-	-	9.3	0
O=C(O)c1ccc2c(c1)S(=O)(=O)c1cc(N3CCN(c4cnccn4)CC3)ccc1C2=O	-	-	-	0	-
CC12CCC(C(NC(=S)NN)C1=O)C2(C)C (centres undefined)	-	-	-	27	0
Cc1c(C(=O)NNC(=O)c2cccnc2)cccc1[N+](=O)[O-]	0.0	-	-	0	-
COc1ccc(-c2nc(SCC(=O)Nc3cccc(S(N)(=O)=O)c3)n[nH]2)cc1	-	-	-	0	-
Cc1cc(OC(C)C(=O)NCCN2CCOCC2)c2c(C)cc(=O)oc2c1 (centres undefined)	0	0	0	8.3	0
O=C(COC(=O)/C=C/c1ccccc1)NCCc1ccc(F)cc1	0	-	-	0	-
CCN(CC)S(=O)(=O)c1ccc(C)c(NC(=S)N2CCN(C/C=C/c3ccccc3)CC2)c1	0	0	0	8.6	0
CC(=O)c1ccc(N2CCN(C(=O)Nc3ccc(C(C)C)cc3)CC2)cc1	0	0	0	7.4	6.8
CNc1nc(-c2c(C)n(C)c3ccc(OC)cc23)cs1	0	0	0	3.0	0
SMILES	T cell modulator	PolyA inh	Rce1 inhib	aDG glyco up	aDG glyco conf
CCc1ccc(OCCCCN(C)Cc2ccccc2)cc1	0	0	0	1.8	0
CC(C)Cc1cc(CN2CCC(CO)(Cc3cccc(C(F)(F)F)c3)CC2)[nH]n1	0	0	0	10	0
CC12CCC(C(N)C1=O)C2(C)C (centres undefined)	-	-	-	0	-
CC1(C(=O)Nc2ccc3c(c2)OCO3)CCN1C(=O)CCc1ccc(Cl)cc1Cl (centres undefined)	-	-	-	0	-
CCn1c2c(c(=N)c3ccccc31)CCC2	0	0	0	3.4	0
CCCNC(=O)C1(C)CCCN(C(=O)c2cc(C)nn2C(C)(C)C)C1 (centres undefined)	-	-	-	0	-
CN(C(=O)c1cccc(NC(=O)Cc2cccc(NC(=O)C3CCN(C(=O)C4CCCC4)CC3)c2)c1)C1CC1	-	-	-	0	-
O=C(CN1C2=NCCCN2c2ccccc21)c1cccc(Br)c1	0	0	0	0	-
CCCn1c(=N)n(CC(=O)c2ccc(Cl)cc2)c2ccccc21	0	0	0	3.8	6.0
CS(=O)(=O)N(CC(=O)N1CCCCCC1)c1cccc([N+](=O)[O-])c1	0	0	0	0	-
COc1cc(C#Cc2c(-c3cncn3C)n(C)c3ccc(Br)cc23)cc(OC)c1	0	-	-	5.0	0

Screening results: PubChem, several laboratories
